Source: PubChem
Rows were chosen to be rich in hits. Some 5.9% of all compounds tested hit in one or more screens of this group.
Jurkat viability – cytotoxicity toward Jurkat cells | inhibition, % at 4 µM | actives 1.2% (n = 56,000) | Jurkat E6.1 viability, ATP luminescence, 48 h;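 active = inhibition above the mean inhibition of all tested compounds plus 3 SD, cut at about 28% in these data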
MT1-MMP txn act – MT1-MMP promoter transcription activation; actives 0.16% (n = 86,000); HT1080 MT1-MMP promoter luciferase reporter, luminescence, overnight; active compounds read high; activation factor at 10 µM;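 active = activation factor of at least 2 for MT1-MMP transcription at 10 µM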
HUVEC inhibit – inhibitors of human endothelial cell proliferation. viability, % at 10 µM (by protocol). HUVEC proliferation, CellTiter-Glo luminescence, 72 h; active compounds read low. actives 1.1% (n = 86,000);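 active = viability at or below 30%; inactive = viability above 30%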
H69AR growth 86K – growth inhibitors of human H69AR lung tumor cells. H69AR lung tumor viability, ATP luminescence, 72 h; active compounds read low. viability, % at 10 µM. actives 6% (n = 85,000);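 active = viability at or below 40%; inactive = viability above 40%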;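 also: multidrug resistant small cell line overexpressing MRP-1 efflux transporter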
Lung fibro prol – blocks proliferation of human lung fibroblasts. LL 47 human lung fibroblast viability, ATP luminescence; active compounds read low. viability, % at 10 µM. actives 1.1% (n = 85,000). AID 719;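 active = viability at or below 50% in the single dose screen; inactive = viability above 50%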;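 also: compound exposure lasted 72 h before the ATP readout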
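Test system: LL 47 human lung fibroblasts; Quantity: 1,150 cells/well; Buffer or medium: IMEM plus 15% FBS; Dosing: tenfold compound dosing solution, DMSO at 0.1%; Timing: overnight cell rest, 72 h compound treatment at 37 °C; Detection: ATP-based CellTiter-Glo luminescent readout; Read-out basis: viability percentage against median untreated-cell control; Controls: cell-only wells, no compound.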
PTK2B oligo ant – Pyk2 (human) oligomerization antagonism; Q14289; Q293 cells, Pyk2 FERM NanoBiT luminescence; active compounds read low; z-score (the deposit names both 25 µM and 10 µM); actives 0.83% (n = 99,000);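 active = Z-score of -3 or lower, scaled per plate to the spread of control and sample wells; inactive = z-score above -3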;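 also: negative z-score means lost luminescence so less FERM oligomerization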
Target sequence (Q14289 whole entry, looked up): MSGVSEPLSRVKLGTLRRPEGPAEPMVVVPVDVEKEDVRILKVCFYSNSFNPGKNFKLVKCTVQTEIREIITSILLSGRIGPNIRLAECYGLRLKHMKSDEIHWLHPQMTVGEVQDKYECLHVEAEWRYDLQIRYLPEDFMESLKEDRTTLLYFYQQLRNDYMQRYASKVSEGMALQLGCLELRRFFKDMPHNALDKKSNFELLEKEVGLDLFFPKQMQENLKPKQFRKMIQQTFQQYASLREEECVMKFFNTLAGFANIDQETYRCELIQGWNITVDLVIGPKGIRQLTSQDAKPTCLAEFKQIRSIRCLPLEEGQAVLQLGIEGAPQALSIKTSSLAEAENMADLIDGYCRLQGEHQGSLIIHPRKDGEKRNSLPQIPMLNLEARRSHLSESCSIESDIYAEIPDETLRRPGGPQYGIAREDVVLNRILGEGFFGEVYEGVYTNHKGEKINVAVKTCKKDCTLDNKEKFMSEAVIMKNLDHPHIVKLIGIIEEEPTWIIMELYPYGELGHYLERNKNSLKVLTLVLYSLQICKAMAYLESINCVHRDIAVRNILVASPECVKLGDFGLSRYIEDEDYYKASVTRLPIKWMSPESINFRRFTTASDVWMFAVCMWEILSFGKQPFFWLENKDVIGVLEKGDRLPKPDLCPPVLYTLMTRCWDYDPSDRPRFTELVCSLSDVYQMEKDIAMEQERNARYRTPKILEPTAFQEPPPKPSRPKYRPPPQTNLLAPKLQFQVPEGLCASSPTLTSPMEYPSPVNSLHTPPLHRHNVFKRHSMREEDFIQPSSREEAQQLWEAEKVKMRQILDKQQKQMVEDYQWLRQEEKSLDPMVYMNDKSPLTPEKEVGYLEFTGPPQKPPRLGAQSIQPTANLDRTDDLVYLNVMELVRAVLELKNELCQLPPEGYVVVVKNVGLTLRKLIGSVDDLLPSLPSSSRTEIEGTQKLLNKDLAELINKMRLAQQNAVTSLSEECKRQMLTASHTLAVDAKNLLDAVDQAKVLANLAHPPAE
Of the large screens only hits and unclear results are named; the others gave an inactive call.

CCN(CC)S(=O)(=O)c1ccc2[nH]cc(C(=O)NCCC3=CCCCC3)c(=O)c2c1	H69AR growth 86K 8.5 (no result: Jurkat viability)
Nc1ccccc1Nc1ccccc1	H69AR growth 86K 10.7 (no result: Jurkat viability, MT1-MMP txn act)
CCC(C)c1ccc2oc(-c3ccc(NC(=O)Cn4cnc5c(=O)n(C)c(=O)n(C)c54)cc3)nc2c1 (centres undefined)	H69AR growth 86K 25, Lung fibro prol 34
CC(C)Oc1ccc(OCCNC2CCCC2)cc1	none (no result: Jurkat viability, MT1-MMP txn act, HUVEC inhibit, H69AR growth 86K, Lung fibro prol)
CCOc1ccc2nc(Nc3nc(CSc4nnnn4-c4ccccc4)cc(=O)[nH]3)nc(C)c2c1	H69AR growth 86K 4.5 (no result: Jurkat viability)
Cc1cccc(-c2cc3nc4c(c(N5CCOCC5)n3n2)CCCC4)c1	none
CCCNc1nc2c(c(=O)n(C)c(=O)n2C)n1CCC(C)C	Jurkat viability 33
CCOc1ccc2nc(Nc3nc4c(c(=O)[nH]3)CCC4)nc(C)c2c1	none (no result: PTK2B oligo ant)
COc1ccc(-c2nc3c(c(=O)n(C)c(=O)n3C)n2CC2CC(c3ccccc3)=NO2)cc1OC (centres undefined)	H69AR growth 86K 6.3
O=Nc1c2nc3ccccc3n(O)c-2c2ccccc12	none (no result: Lung fibro prol)
CC(C)CCn1c(CN2CCN(c3cccc(Cl)c3)CC2)nc2c1c(=O)n(C)c(=O)n2C	none (no result: HUVEC inhibit, H69AR growth 86K, Lung fibro prol, PTK2B oligo ant)
Cc1ccc(NC(=O)CCSc2nc(C)cc(C)n2)cc1	none (no result: Jurkat viability, MT1-MMP txn act, HUVEC inhibit, H69AR growth 86K, Lung fibro prol)
Cc1cc(N/C=C2\CCCCC2=O)no1	none (no result: MT1-MMP txn act)
CN1CCN(CCCNC(=O)c2cc3c(-c4ccc(Cl)cc4)nn(C)c3s2)CC1	HUVEC inhibit 1.9, H69AR growth 86K 4.5, Lung fibro prol 14 (no result: PTK2B oligo ant)
COC(=O)CC(=O)CSc1nc2c(cc1C#N)CCCCC2	none
O=C(c1c[nH]c(C(=O)C(Cl)(Cl)Cl)c1)c1ccccc1Cl	H69AR growth 86K 23.3 (no result: Jurkat viability, MT1-MMP txn act)
O=C(Nc1ccc(Cl)cn1)c1ccc(-c2ccc(Cl)c(Cl)c2)o1	none (no result: Jurkat viability, MT1-MMP txn act, HUVEC inhibit, H69AR growth 86K, Lung fibro prol)
O=C(c1cccc(F)c1F)N1CCCC1	none (no result: Jurkat viability)
Cn1c(-c2c(N)n(CCCc3ccccc3)c3nc4ccccc4nc23)nc2ccccc21	H69AR growth 86K 23.4 (no result: Jurkat viability)
O=C(Cc1ccccc1I)Nc1ccccc1	none (no result: Jurkat viability, HUVEC inhibit, H69AR growth 86K, Lung fibro prol, PTK2B oligo ant)
CCOC(=O)c1c(CN2CCCCC2)oc2ccc(O)cc12	none
CCOC(=O)Cc1c[nH]c2ccccc12	none (no result: Jurkat viability)
O=C(CSc1ccccn1)Nc1nncs1	none (no result: Jurkat viability)
CCOc1ccccc1-c1cc(-c2ccc(OC)cc2)nc2c1c(=O)n(C)c(=O)n2C	H69AR growth 86K 21
CC(=O)N/N=C/c1ccc(OCCOc2ccc(Br)cc2)cc1	none (no result: Jurkat viability, MT1-MMP txn act, HUVEC inhibit, H69AR growth 86K, Lung fibro prol)
COC(=O)C1=C(C)OC(N)=C(C#N)C1c1c(C)nn(-c2ccccc2)c1Cl (centres undefined)	H69AR growth 86K 39 (no result: Jurkat viability)
CCOc1ccc(-c2nc(-c3ccccc3C)no2)cc1	none (no result: PTK2B oligo ant)
Cc1ccccc1N(C)S(=O)(=O)c1ccc2[nH]cc(C(=O)NCC3CCCO3)c(=O)c2c1 (centres undefined)	PTK2B oligo ant -3.2 (no result: Jurkat viability)
CCn1cc(C(=O)NCc2cccnc2)c(=O)c2cc(F)c(N3CCN(C(=O)c4ccco4)CC3)cc21	H69AR growth 86K 34.7 (no result: Jurkat viability)
Cn1c(=O)n(Cc2ccccc2)c(=O)c2c1nc1n2CCCN1Cc1ccccc1	H69AR growth 86K 32
O=C(COC(=O)CNS(=O)(=O)c1ccc(F)c(F)c1F)Nc1ccc(OC(F)F)cc1	none (no result: Jurkat viability, MT1-MMP txn act, HUVEC inhibit, H69AR growth 86K, Lung fibro prol)
Cc1cccc(NC(=O)c2cc(NC(=O)c3ccco3)ccc2N2CCCCC2)c1	HUVEC inhibit 26
c1cn(CCCNc2ncnc3sc4c(c23)CCC4)cn1	none
COC(=O)[C@@]1(Cc2ccccc2)[C@H]2c3cc(C(=O)N(C)C)n(Cc4ccsc4Br)c3C[C@H]2CN1C(=O)c1ccccc1	none (no result: Jurkat viability, HUVEC inhibit, H69AR growth 86K, Lung fibro prol, PTK2B oligo ant)
CCc1nnc(NC(=O)CSc2nc3c(c(=O)n2CC)SC(C)C3)s1 (centres undefined)	none (no result: PTK2B oligo ant)
Cc1ccc(C2C(C#N)=C(N)Oc3n[nH]c(C)c32)cc1 (centres undefined)	none
CCOC(=O)c1cnc2ccc(OC)cc2c1Nc1ccc2c(c1)OCCO2	PTK2B oligo ant -4 (no result: Jurkat viability, MT1-MMP txn act, HUVEC inhibit, H69AR growth 86K, Lung fibro prol)
c1ccc(-c2nc3c(ccc4ccccc43)[nH]2)nc1	MT1-MMP txn act 2.3 (no result: Jurkat viability)
COc1ccc(CCNc2nc(N3CCCCC3)nc(N3CCCCC3)n2)cc1OC	none
Oc1ccc(Nc2nc(-c3ccc4ccccc4c3)cs2)cc1	H69AR growth 86K 19, Lung fibro prol 47 (no result: Jurkat viability)
CC(=O)N1CCN(c2ccccc2NC(=O)COc2ccc(Br)cc2)CC1	none (no result: Jurkat viability)
CCOC(=O)C1CCCN(c2nc3ccccc3nc2C(C#N)C(=O)OCCOC)C1 (centres undefined)	HUVEC inhibit 25 (no result: Jurkat viability)
O=C1CC(C(=O)O)C2(CCCC2)O1 (centres undefined)	none (no result: Jurkat viability)
Cc1nc(N)sc1-c1csc(Nc2ccccc2)n1	MT1-MMP txn act 2.3
CCOc1ccc2nc(SCC(=O)N3CCCCCC3)c(C#N)cc2c1	H69AR growth 86K 38.1 (no result: Lung fibro prol)
O=C1C2C3C=CC(C3=C3CCCCC3)C2C(=O)N1Cc1ccccc1 (centres undefined)	none
N=c1c2c(-c3ccccc3)c(-c3ccccc3)n(Cc3ccco3)c2ncn1CCN1CCOCC1	HUVEC inhibit 18.5, H69AR growth 86K 35.7, Lung fibro prol 47.0
COC(=O)c1ccc(C(NC(=O)OCc2ccccc2)/C(C)=C/[C@@H](C)C(=O)NCCc2c[nH]c3ccc(OC)cc23)cc1 (some centres undefined)	none (no result: Jurkat viability, HUVEC inhibit, H69AR growth 86K, Lung fibro prol, PTK2B oligo ant)
CN1CC(c2ccccn2)C2(SC(=S)N(Cc3ccccc3)C2=O)C12C(=O)Nc1ccccc12 (centres undefined)	none (no result: Jurkat viability)
CCCC(=O)NC(c1ccco1)c1cc(Cl)c2cccnc2c1O (centres undefined)	HUVEC inhibit 12, H69AR growth 86K 0.9, Lung fibro prol 3.1
CC(=O)Oc1c(Cl)c(N2CCOCC2)c(OC(C)=O)c2ccccc12	H69AR growth 86K 1.9
CCN(CC)S(=O)(=O)c1ccc(C)c(C)c1	none (no result: Jurkat viability)
CCCCNCC(=O)Nc1sc(C)c(C)c1C(=O)OCC	none (no result: Jurkat viability, MT1-MMP txn act)
Cn1c(=O)c2c(nc(CN3CCN(Cc4ccccc4)CC3)n2Cc2ccc(Cl)cc2)n(C)c1=O	H69AR growth 86K 10, Lung fibro prol 45 (no result: PTK2B oligo ant)
O=C(Cn1c(C(=O)N2CCN(C3CCCCC3)CC2)cc2sccc21)c1ccccc1	none
CCc1ccccc1NC(=O)CSc1nnc([C@@H]2CCCN2C(=O)OC(C)(C)C)o1	H69AR growth 86K 2.1
CCn1c2ccccc2c2nc3cc(S(=O)(=O)N4CCOCC4)ccc3nc21	H69AR growth 86K 6.1
Fc1ccc(-c2cc3nc4c(c(N5CCOCC5)n3n2)CCCC4)cc1	H69AR growth 86K 35
